# Assay results from different studies.
# Lines come from different studies, so protocols differ.
# Target: RAC-beta serine/threonine-protein kinase (AKT2, Homo sapiens, UniProt P31751)
SMILES,test,setting,endpoint,result
CC(C)(O)[C@H]1CC[C@H](Nc2ccc3ncc(-c4cccc(C(F)(F)F)c4)n3n2)CC1,"enzyme activity, inhibitor",1 µM,remaining activity,102%
CCC(=O)N[C@H]1CC[C@@H](C(=O)N(C)c2ccc(-c3nc4ccccc4o3)cc2)C1,"cell-free assay, competition with immobilised ligand",1 µM,remaining binding,89%
O=C(Nc1cc(-c2ccc(Cl)cc2)[nH]n1)C1CCCCC1,"enzyme activity, inhibitor",10 µM,activity vs control,75%
C[C@H](c1cccc(C#N)c1)n1cc(Cl)cc(C(N)=O)c1=N,"cell-free assay, competition with immobilised ligand",1 µM,remaining binding,100%
Cc1ccc(C(=O)Nc2ccc(CN3CCN(C)CC3)c(C(F)(F)F)c2)cc1C#Cc1cnc2cccnn12,"enzyme activity, inhibitor",23.5 nM,remaining activity,95%
O=S(=O)(NCCNC/C=C/c1ccc(Br)cc1)c1cccc2cnccc12,cell-free assay,0.5 µM,remaining signal,75.4%
COc1cc(Nc2cnc(C#N)c(O[C@H](C)CN(C)C)n2)ncc1-c1cnn(C)c1,"enzyme activity, inhibitor, radiometric",10 µM,remaining activity,67%
O=C(NS(=O)(=O)c1ccc(NCC2CCOCC2)c([N+](=O)[O-])c1)c1ccc(N2CCN(Cc3ccc(C(F)(F)F)cc3-c3ccc(Cl)cc3)CC2)cc1Oc1cnc2[nH]ccc2c1,"cell-free assay, competition with immobilised ligand",1 µM,remaining binding,100%
CN(c1ncccc1CNc1nc(Nc2ccc3c(c2)CC(=O)N3)ncc1C(F)(F)F)S(C)(=O)=O,"enzyme activity, inhibitor",1 µM,inhibition,1.6%
COc1cc2ncnc(Nc3ccc(Oc4ccccc4)cc3C)c2cc1OC,"enzyme activity, inhibitor",1 µM,inhibition,7%
CC(C)c1ccc(NC(=O)c2cccs2)c(-c2nc3ccccc3[nH]c2=O)c1,"enzyme activity, inhibitor",1 µM,activity vs control,102%
O=C(Nc1cnn(-c2csc(C(=O)NC3COC3)c2)c1)Nc1ccccc1Cl,"enzyme activity, inhibitor",5 µM,remaining activity,88.2%
CC(C)(C)c1nc(-c2cccc(NS(=O)(=O)c3c(F)cccc3F)c2F)c(-c2ccnc(N)n2)s1,"enzyme activity, inhibitor, radiometric",1 µM,remaining activity,91%
CNC(=O)Nc1ccc2c(c1)CC[C@@]21OC(=O)N(CC(=O)N(Cc2ccc(F)cc2)[C@@H](C)C(F)(F)F)C1=O,"cell-free assay, competition with immobilised ligand",1 µM,remaining binding,80%
CCCS(=O)(=O)Nc1ccc(F)c(C(=O)c2c[nH]c3ncc(-c4ccc(Cl)cc4)cc23)c1F,"enzyme activity, inhibitor",1 µM,inhibition,< 10%
CC(=O)N1CCC(c2ccc(C(=O)NC3=NCCN3)cc2C(F)(F)F)CC1,"cell-free assay, competition with immobilised ligand",1 µM,remaining binding,91%
Nc1nc(Nc2ccc(S(N)(=O)=O)cc2)nn1C(=O)c1c(F)cccc1F,cell-free assay,0.5 µM,remaining signal,107%
CNc1cccc2cc(C(=O)Nc3ccc(C(=O)O)cc3)c(=O)[nH]c12,"enzyme activity, inhibitor",10 µM,inhibition,3.3%
N#CCCc1ccc2c(c1)-c1[nH]c3ccc([N+](=O)[O-])cc3c1CC(=O)N2,cell-free assay,0.5 µM,remaining signal,100%
Cc1ccc(NC(=O)c2ccc(C)c(C(F)(F)F)c2)cc1C#Cc1nn(C2CCC(O)CC2)c2ncnc(N)c12 (stereo not drawn),cell-free assay,10 µM,remaining signal,127%
Oc1cccc(-c2nc(N3CCOCC3)c3oc4ncccc4c3n2)c1,cell-free assay,0.5 µM,remaining signal,99.1%
CN1CC(Oc2cnc(C#N)cc2-c2ccn3nc(NC(=O)C4CC4)cc3c2)C1,"enzyme activity, inhibitor",1 µM,inhibition,-3%
CCCOc1ccc(OC)c(F)c1C(=O)c1ccc(C(=O)N[C@@H]2CNC[C@H]2NC(=O)c2ccc3[nH]ncc3c2)cc1,"enzyme activity, inhibitor",10 µM,remaining activity,49%
CNC(=O)c1ccc(Nc2ncc(C(F)(F)F)c(NCc3nccnc3N(C)S(C)(=O)=O)n2)cc1,"cell-free assay, competition with immobilised ligand",0.1 µM,remaining binding,77%
CC(C)(C)C(=O)c1sc(NC2CCCCC2)nc1N,"enzyme activity, inhibitor",10 µM,remaining activity,83%
Cn1c(=O)n(-c2ccc(C(C)(C)C#N)cc2)c2c3cc(-c4cnc5ccccc5c4)ccc3ncc21,"enzyme activity, inhibitor",10 µM,remaining activity,106%
O=C(NCc1ncc(C(F)(F)F)cc1Cl)c1ccc2c(c1)C1(CCS(=O)(=O)CC1)[C@H](C1CC1)N2S(=O)(=O)c1ccc(F)cc1,"cell-free assay, competition with immobilised ligand",1 µM,remaining binding,100%
COc1cc(Cl)c(C(=O)N[C@@H](CN[C@H]2CC[C@@H](N)CC2)Cc2ccc(C#N)cc2)cc1-c1ccc(CN[C@H](C)c2ccc(C)cc2)o1,"enzyme activity, inhibitor",1 µM,remaining activity,65%
CSc1cccnc1N1CCN(Cc2nc3ccccc3[nH]2)CC1,"cell-free assay, competition with immobilised ligand",1 µM,remaining binding,98%
Cc1cnc(NC2CCOCC2)nc1-n1cnc(C(=O)NC(CN)c2cc(F)cc(Cl)c2)c1 (stereo not drawn),"enzyme activity, inhibitor, radiometric",1 µM,remaining activity,92%
